Measured values pooled from the literature.
Compare with care: the assays were run in different laboratories.
DRD3: D(3) dopamine receptor (DRD3, Homo sapiens, UniProt P35462)
CASP3: Caspase-3 (CASP3, Homo sapiens, UniProt P42574)
SLC6A3: Sodium-dependent dopamine transporter (SLC6A3, Homo sapiens, UniProt Q01959)

CCCN(CCCCNC(=O)c1cc2ccccc2[nH]1)[C@H]1CNc2ccccc2C1  Ki (DRD3; ligand displacement; radioligand; cell membranes): 1.34 nM
O=c1c(O)c(-c2ccc(O)cc2)oc2cc(O)cc(O)c12  Ki (CASP3; enzyme activity; inhibitor; fluorescence): 194000 nM
CN(CCCCNC(=O)c1nc2ccccc2s1)[C@@H]1Cc2cccc3[nH]c(=O)n(c23)C1  Ki (DRD3; ligand displacement; radioligand; cell membranes): 403 nM
O=C1CSC(=S)N1NC(=S)SSC(=S)NN1C(=O)CSC1=S  Ki (Tyrosine-protein phosphatase non-receptor type 22 (PTPN22, Homo sapiens, UniProt Q9Y2R2); enzyme activity; inhibitor; fluorescence): 1100 nM
CC1(C)C=Cc2c(cc3oc(-c4ccccc4)c(O)c(=O)c3c2O)O1  Ki (Peroxisome proliferator-activated receptor gamma (PPARG, Homo sapiens, UniProt P37231); cell-free assay; TR-FRET): 3200 nM
COc1ccc2c(c1)C(=O)N(CCCN1CCN(c3ccccc3OC)CC1)C2  Ki (DRD3; ligand displacement; radioligand): 389 nM
CC1Cc2ccccc2N1C(=O)CCCN(C)[C@@H]1Cc2cccc3[nH]c(=O)n(c23)C1 (stereo partly shown)  Ki (DRD3; ligand displacement; radioligand; cell membranes): 3340 nM
CCCCN1CCC(COC(=O)c2ccc(N)c(OCF)c2)CC1  Ki (SLC6A3; cell-free assay; radioligand): > 10000 nM
O=C(/C=C(/Nc1ccccc1)C(=O)c1ccccc1)c1ccccc1  Ki (DNA repair nuclease/redox regulator APEX1 (APEX1, Homo sapiens, UniProt P27695); enzyme activity; inhibitor): 37000 nM
CC/C(=C(/c1ccc(O)cc1)c1ccc(OCCN)cc1)c1ccc(O)cc1  Ki (Aromatase (CYP19A1, Homo sapiens, UniProt P11511); enzyme activity; inhibitor; fluorescence): 20 nM
Oc1cccc(CCC2=NCCN2Cc2ccccc2)c1  Ki (DRD3; ligand displacement; radioligand): 1260 nM
CSC[C@H](NC(=O)C1=NO[C@@H]2OCC[C@H]12)C(=O)N[C@@H](CC(C)C)[C@@H](O)C[C@@H](C)C(=O)N[C@H](C(=O)NCC(C)C)C(C)C  Ki (Beta-secretase 2 (BACE2, Homo sapiens, UniProt Q9Y5Z0); enzyme activity; inhibitor): 46 nM
CNc1nc2cc(OCCCCN3CCC(c4cccc(Cl)c4Cl)CC3)ccc2s1  Ki (SLC6A3; ligand displacement; radioligand): 2100 nM
O=c1cc(-c2ccc(O)c(O)c2)oc2cc(O)cc(O)c12  Ki (CASP3; enzyme activity; inhibitor; fluorescence): 181000 nM
O=C(O[C@@H]1Cc2c(O)cc(O[C@H]3O[C@H](CO)[C@@H](O)[C@H](O)[C@H]3O)cc2O[C@@H]1c1cc(O)c(O)c(O)c1)c1cc(O)c(O)c(O)c1  Ki (Maltase-glucoamylase (Homo sapiens, UniProt O43451); enzyme activity; inhibitor): 7880 nM
CC(=O)N[C@@H](CCCCNC(=O)CSCCNC(=O)CCNC(=O)[C@H](O)C(C)(C)COP(=O)(O)OP(=O)(O)OC[C@H]1O[C@@H](n2cnc3c(N)ncnc32)[C@H](O)[C@@H]1OP(=O)(O)O)C(N)=O  Ki (Histone acetyltransferase type B catalytic subunit (Homo sapiens, UniProt O14929); enzyme activity; inhibitor; radiometric): 74800 nM
CN(CCCCNC(=O)c1cc2ccccc2[nH]1)[C@@H]1Cc2cccc3[nH]c(=O)n(c23)C1  Ki (DRD3; ligand displacement; radioligand; cell membranes): 82.7 nM
CCc1nc2cc(OCCCCN3CCC(c4cccc(Cl)c4Cl)CC3)ccc2s1  Ki (SLC6A3; ligand displacement; radioligand): 4000 nM
NS(=O)(=O)c1ccc(-n2nccc2-c2ccc(N3CCCCC3)cc2)cc1  Ki (Carbonic anhydrase 12 (CA12, Homo sapiens, UniProt O43570); enzyme activity; inhibitor; stopped-flow): 298 nM
